This is an account of results in ChEMBL document CHEMBL3098124, “Design, synthesis and anti-Alzheimer properties of dimethylaminomethyl-substituted curcumin derivatives” (Bioorg Med Chem Lett, 2014).

The term IC50 denotes the point on the concentration scale where inhibition reaches its midpoint. What is called solubility is how much of the substance goes into solution per volume. The inhibition is the relative decrease from the control value, in per cent. By logP is commonly meant the decadic logarithm of the partition coefficient of the neutral form, usually between octanol and water. A higher logP goes with a more lipophilic compound.

Data set [1] can be described thus: Antioxidant activity assessed as galvinoxyl free radical scavenging activity after 19 hrs. The data set is classed as functional. An outline of the steps:
(§1)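 In vitro scavenging of DPPH or galvinoxyl radicals by a literature method. IC50 reported in µM as mean ± S.E.M.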

The subject of data set [2] is Radical scavenging activity. The data set can be described thus: Antioxidant activity assessed as DPPH free radical scavenging activity after 4 hrs. The class given is functional. The procedure, abridged:
as §1

Data set [3] can be described thus: Aqueous solubility of the compound. The data set is classed as physicochemical.
Data set [4] concerns the target Amyloid-beta precursor protein (Homo sapiens) (UniProt P05067). Nature of the data set: Inhibition of amyloid beta-42 self-aggregation (unknown origin) at 50 uM after 1 hr by ThT fluorescence assay relative to control. An outline of the steps:
(§2)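 Aβ42 self-aggregation read by Thioflavin T fluorescence. Test concentrations were 5, 50 and 100 µM. Each result is the mean of 3 measurements ± SEM. Statistics by one-way ANOVA with Tukey's multiple comparison test against Aβ alone.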

Data set [5] has the same target. The data set can be described thus: Inhibition of amyloid beta-42 self-aggregation (unknown origin) at 100 uM after 1 hr by ThT fluorescence assay relative to control. The procedure, abridged:
as §2

The target is the same in data set [6]. Nature of the data set: Inhibition of amyloid beta-42 self-aggregation (unknown origin) after 1 hr by ThT fluorescence assay. The procedure, abridged: as §2
Data set [7] in a line: n-octanol-water partition coefficient, log P of the compound by HPLC analysis. The data set is classed as physicochemical. An outline of the steps:
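Experimental logP determined in an octanol–water system for two representative compounds. All other values were calculated in silico.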

Data set [8] in a line: Chemical stability of the compound in PBS at pH 7.4 at […] measured up to 120 mins by absorption spectroscopic analysis in presence of 0.1% FBS. The class given is physicochemical. The note with it: buffer, pH 7.4, 2 h. An outline of the steps:
(§3)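 Visible absorption at 410 nm tracked over time in phosphate-buffered solution, pH 7.4, under daylight. FBS was 0.1% for line 5 and absent for line 4. Stability expressed as A/A0, with A0 the absorbance at 0 min.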

Data set [9] can be described thus: Chemical stability of the compound in PBS at pH 7.4 at […] measured up to 120 mins by absorption spectroscopic analysis in absence of 0.1% FBS. The data set is classed as physicochemical. The note with it: buffer, pH 7.4, 2 h. An outline of the steps:
as §3

Chain of Amyloid-beta precursor protein (Homo sapiens) (P05067 whole entry): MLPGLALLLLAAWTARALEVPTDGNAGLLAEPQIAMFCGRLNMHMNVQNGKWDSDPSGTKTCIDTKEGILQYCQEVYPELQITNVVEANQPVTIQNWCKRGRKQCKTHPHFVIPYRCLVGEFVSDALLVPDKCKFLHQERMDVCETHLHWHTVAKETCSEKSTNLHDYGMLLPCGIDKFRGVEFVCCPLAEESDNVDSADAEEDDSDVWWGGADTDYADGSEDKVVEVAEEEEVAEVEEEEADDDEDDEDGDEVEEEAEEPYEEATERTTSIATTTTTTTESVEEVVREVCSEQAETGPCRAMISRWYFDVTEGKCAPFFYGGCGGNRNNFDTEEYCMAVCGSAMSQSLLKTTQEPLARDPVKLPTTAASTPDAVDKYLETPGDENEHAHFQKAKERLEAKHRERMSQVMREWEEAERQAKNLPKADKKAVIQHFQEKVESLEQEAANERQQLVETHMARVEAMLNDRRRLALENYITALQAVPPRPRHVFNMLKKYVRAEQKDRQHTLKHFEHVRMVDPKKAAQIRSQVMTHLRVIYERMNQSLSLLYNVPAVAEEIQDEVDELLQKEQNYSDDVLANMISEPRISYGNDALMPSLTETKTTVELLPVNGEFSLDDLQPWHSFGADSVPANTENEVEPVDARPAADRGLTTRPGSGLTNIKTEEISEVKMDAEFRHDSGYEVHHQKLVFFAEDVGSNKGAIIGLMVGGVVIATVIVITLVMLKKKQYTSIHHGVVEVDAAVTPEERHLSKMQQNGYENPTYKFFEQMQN

On to `COc1ccc(/C=C/C(O)=C/C(=O)/C=C/c2ccc(O)c(CN(C)C)c2)cc1`, for which the IC50 stood at 11.9 µM in data set [1] and 15.1 µM in data set [2].

As to `Cc1ccc(/C=C/C(O)=C/C(=O)/C=C/c2ccc(O)c(CN(C)C)c2)cc1`, the IC50 in data set [1] amounted to 22 µM; in data set [2] it was 18.7 µM.

With `CN(C)Cc1cc(/C=C/C(=O)/C=C(O)/C=C/c2ccc(Cl)cc2)ccc1O`, the IC50 in [1] was determined as 41.1 µM; in [2], 11.1 µM.

In the case of `CN(C)Cc1cc(/C=C/C(=O)/C=C(O)/C=C/c2ccc(O)c(CN(C)C)c2)ccc1O.Cl.Cl`, the solubility in [3] was 16700 µg/mL.

As to `CN(C)Cc1cc(/C=C/C(=O)/C=C(O)/C=C/c2ccc(O)cc2)ccc1O`, the IC50 worked out at 7.6 µM in data set [1] and 1.5 µM in data set [2].

Take `COc1ccc(/C=C/C(O)=C/C(=O)/C=C/c2ccc(O)c(CN(C)C)c2)cc1OC`: the IC50 in [1] was 27.4 µM; in data set [2], 29.9 µM.

As to `COc1cc(/C=C/C(=O)CC(=O)/C=C/c2ccc(O)c(OC)c2)ccc1O`, the figures for the inhibition in data set [4], in data set [5] and in [6] were 24%, 29% and “Dose-dependent effect”, respectively.

For `CN(C)Cc1cc(/C=C/C(=O)/C=C(O)/C=C/c2ccc(O)c(CN(C)C)c2)ccc1O` [listing 1 of 2 here], the IC50 is 4.9 µM in data set [1] and 1.6 µM in [2]. Besides, the logP in data set [7] was determined as 3.48. Also, the Stability entry in [8] and in data set [9] was “Stable” in each case.

`CN(C)Cc1cc(/C=C/C(=O)/C=C(O)/C=C/c2ccc(O)c(CN(C)C)c2)ccc1O` [listing 2 of 2 here]: the inhibition is 28% in data set [4], 32% in data set [5] and “Dose-dependent effect” in data set [6].

`COc1cc(/C=C/C(O)=C/C(=O)/C=C/c2ccc(O)c(CN(C)C)c2)ccc1O.Cl` returned a solubility in data set [3] of 1200 µg/mL.

Take `CN(C)Cc1cc(/C=C/C(=O)/C=C(O)/C=C/c2cccc(O)c2)ccc1O`: the IC50 was found to be 6.9 µM in data set [1] and 4 µM in [2].

`COc1cc(/C=C/C(O)=C/C(=O)/C=C/c2ccc(O)c(CN(C)C)c2)ccc1O` showed a logP in [7] of 3.65.

Turning to `CN(C)Cc1cc(/C=C/C(=O)/C=C(O)/C=C/c2ccc(F)cc2)ccc1O`, the values for the IC50 in [1] and in [2] were 22.3 µM and 24.1 µM, respectively.
